Measured values reported in ChEMBL document CHEMBL2034946, “Synthesis and biological evaluation of cyclic sulfamide derivatives as 11β-hydroxysteroid dehydrogenase 1 inhibitors” (ACS Med Chem Lett, 2012).

Tests used:
[1] = target: 11-beta-hydroxysteroid dehydrogenase 1 (Homo sapiens, UniProt P28845); test: Inhibition of human 11beta-HSD1 expressed in CHO-K1 cells using cortisone as substrate after 3 hrs by HTRF assay; assay type: cell-based
Outline: (§1)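 Cells overexpressing human or mouse 11β-HSD1 incubated with cortisone plus compound for 3 h; cortisol measured by HTRF. IC50 fitted from concentration-dependent inhibition curves; means ± SEM of triplicate experiments.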

Mus musculus [2] = test: Ex-vivo inhibition of 11betaHSD1 in C57BL/6 mouse liver at 20 mg/kg, po after 2 hrs by ELISA; assay type: functional; settings: C57BL/6, Liver
Outline: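 Normal mice given 20 mpk orally; liver tissue taken 2 h after dosing and 11β-HSD1 activity measured ex vivo as % inhibition relative to vehicle.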

[3] = Metabolic stability in human liver microsomes assessed as compound remaining after 30 mins; assay type: ADME, Microsome; settings: read-out: Stability
Outline: (§2)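 Human and rat liver microsomes incubated with compound for 30 min; stability reported as percent parent compound remaining.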

Mus musculus [4] = test: Ex-vivo inhibition of 11betaHSD1 in C57BL/6 mouse fat at 20 mg/kg, po after 2 hrs by ELISA; assay type: functional; settings: C57BL/6, 2 h
Outline: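 Normal mice dosed orally (1, 5, 10 or 20 mpk); 11β-HSD1 activity in fat tissue measured ex vivo 2 h post-dose.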

[5] = Metabolic stability in rat liver microsomes assessed as compound remaining after 30 mins; assay type: ADME, Microsome; settings: read-out: Stability; outline: as §2
[6] = target: 11-beta-hydroxysteroid dehydrogenase 1 (Mus musculus, UniProt P50172); test: Inhibition of mouse 11beta-HSD1 expressed in CHO-K1 cells using cortisone as substrate after 3 hrs by HTRF assay; assay type: cell-based; outline: as §1
Sequence of 11-beta-hydroxysteroid dehydrogenase 1 (Mus musculus, UniProt P50172) (P50172 whole entry): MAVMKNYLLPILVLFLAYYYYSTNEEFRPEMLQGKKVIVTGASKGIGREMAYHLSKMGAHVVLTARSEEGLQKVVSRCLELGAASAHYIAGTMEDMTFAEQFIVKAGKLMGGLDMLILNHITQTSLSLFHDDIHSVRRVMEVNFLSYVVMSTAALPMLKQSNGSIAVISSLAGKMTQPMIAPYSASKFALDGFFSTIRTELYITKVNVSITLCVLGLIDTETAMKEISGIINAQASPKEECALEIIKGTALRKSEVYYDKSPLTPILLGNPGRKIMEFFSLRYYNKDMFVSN

Sequence of 11-beta-hydroxysteroid dehydrogenase 1 (Homo sapiens, UniProt P28845) (P28845 whole entry): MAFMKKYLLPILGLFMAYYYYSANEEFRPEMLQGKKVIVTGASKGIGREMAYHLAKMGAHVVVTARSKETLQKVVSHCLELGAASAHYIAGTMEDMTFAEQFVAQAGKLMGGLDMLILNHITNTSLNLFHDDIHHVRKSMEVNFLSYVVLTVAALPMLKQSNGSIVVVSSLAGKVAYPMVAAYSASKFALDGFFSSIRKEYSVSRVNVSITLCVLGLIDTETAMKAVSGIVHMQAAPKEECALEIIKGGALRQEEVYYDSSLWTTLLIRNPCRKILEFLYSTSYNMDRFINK

Row | SMILES | IC50 ([1]; read-out: IC50) | remaining at 0.5 h [3] | remaining at 0.5 h [5] | IC50 [6] | IC50 ([1]; cho-k1) | inhibition in vivo at 20 mg/kg (Mus musculus [2]) | inhibition in vivo at 20 mg/kg (Mus musculus [4])
1 | O=C(O)CN1CCCN(c2ccccc2)S1(=O)=O |  |  |  |  | Not Active |  | 
2 | NC(=O)[C@]12CC3CC(C1)[C@@H](NC(=O)CN1CCN(c4c(Cl)cc(Cl)cc4Cl)S1(=O)=O)C(C3)C2 | 187 nM |  |  | 409 nM |  |  | 
3 | O=C(CN1CCCN(c2ccccc2)S1(=O)=O)NC12CC3CC(CC(C3)C1)C2 | 3370 nM |  |  |  |  |  | 
4 | CC1(C)CN(CC(=O)N[C@H]2C3CC4CC2C[C@](C(N)=O)(C4)C3)S(=O)(=O)N(c2c(Cl)cc(Cl)cc2Cl)C1 | 5 nM |  |  | 26 nM |  |  | 29.9%
5 | NC(=O)[C@]12CC3CC(C1)[C@@H](NC(=O)CN1CCCN(c4c(F)cc(F)cc4F)S1(=O)=O)C(C3)C2 | 20 nM |  |  | 157 nM |  |  | 

Second part, led by results:

Row | IC50 ([1]; read-out: IC50) | remaining at 0.5 h [3] | remaining at 0.5 h [5] | IC50 [6] | SMILES | IC50 ([1]; cho-k1) | inhibition in vivo at 20 mg/kg (Mus musculus [2]) | inhibition in vivo at 20 mg/kg (Mus musculus [4])
6 | 1 nM | 40% | 26% | 1 nM | NC(=O)[C@]12CC3CC(C1)[C@@H](NC(=O)CN1CCCCN(c4c(Cl)cc(Cl)cc4Cl)S1(=O)=O)C(C3)C2 |  | 51.4% | 59.9%
7 | 17 nM |  |  | 207 nM | NC(=O)[C@]12CC3CC(C1)[C@@H](NC(=O)CN1CCCN(c4ccccc4)S1(=O)=O)C(C3)C2 |  |  | 
8 | 1 nM | 94% | 70% | 70 nM | CC1CCN(c2c(Cl)cc(Cl)cc2Cl)S(=O)(=O)N1CC(=O)N[C@H]1C2CC3CC1C[C@](C(N)=O)(C3)C2 (mixture of isomers) |  |  | 74.5%
9 | 1 nM | 61% | 57% | 4 nM | NC(=O)[C@]12CC3CC(C1)[C@@H](NC(=O)CN1CCCN(c4c(Cl)cc(Cl)cc4Cl)S1(=O)=O)C(C3)C2 |  | 83.7% | 92.1%
